The source of these data is ChEMBL document CHEMBL3286172, “Exploring the role of 2-chloro-6-fluoro substitution in 2-alkylthio-6-benzyl-5-alkylpyrimidin-4(3H)-ones: effects in HIV-1-infected cells and in HIV-1 reverse transcriptase enzymes” (J Med Chem, 2014).

Data set [1] relates to Human immunodeficiency virus 1. The experiment in a line: Antiviral activity against wild type HIV-1 NL4-3 infected in human MT4 cells assessed as inhibition of virus-induced cytopathic effect by MTT method. Format: functional, organism-based. The following applies: Human immunodeficiency virus 1, NL4-3, MT4. The procedure, abridged:
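MT-4 lymphoid cells infected with wild-type HIV-1 NL4-3 while exposed to a range of drug concentrations. Viable cells counted by tetrazolium (MTT) colorimetry at day 5 post-infection. Means of at least two experiments.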

For data set [2], the system named is Human immunodeficiency virus 1. The experiment in a line: Antiviral activity against HIV-1 harboring NNTRI-resistant reverse transcriptase Y181C mutant infected in human MT4 cells assessed as inhibition of virus-induced cytopathic effect by MTT method. It is filed as functional, organism-based. The settings on record: Human immunodeficiency virus 1, MT4. The method in brief: (§1)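 MT-4 lymphoid cells infected with HIV-1 carrying RT K103N, Y181C or Y188L, with a range of drug concentrations present. Viable cells counted by MTT colorimetric assay at day 5 post-infection. […] Highest concentration tested was limited by precipitation in culture medium. Means of at least two experiments.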

A short description of data set [3]: Cytotoxicity against human MT4 cells assessed as induction of cell death by MTT method. It is filed as cell-based. The method in brief:
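Mock-infected MT-4 cells exposed to a range of drug concentrations. Viability read by MTT colorimetry at day 5. […] Top concentration was limited where compound precipitated in the culture medium. Means of at least two experiments.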

The subject of data set [4] is Human immunodeficiency virus 1. Nature of the data set: Antiviral activity against HIV-1 harboring NNTRI-resistant reverse transcriptase K103N mutant infected in human MT4 cells assessed as inhibition of virus-induced cytopathic effect by MTT method. It is filed as functional, organism-based. The settings on record: Human immunodeficiency virus 1, MT4.
In data set [5] the test system is Human immunodeficiency virus 1. The experiment in a line: Antiviral activity against HIV-1 harboring NNTRI-resistant reverse transcriptase Y188L mutant infected in human MT4 cells assessed as inhibition of virus-induced cytopathic effect by MTT method. It is filed as functional, organism-based. The following applies: Human immunodeficiency virus 1, MT4. The procedure, abridged: as §1

A short description of data set [6]: Selectivity index, ratio of CC50 for human MT4 cells to EC50 for wild type HIV-1 NL4-3 infected in human MT4 cells. It is filed as toxicity, cell-based. The settings on record: read-out: Ratio CC50/EC50. The method in brief: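 Ratio of CC50 to EC50, both from MTT readings in MT-4 cells at day 5. CC50 was taken in mock-infected cells and EC50 in cells infected with wild-type NL4-3. Values are means of at least two experiments.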

The target in data set [7] is Human immunodeficiency virus type 1 reverse transcriptase (Human immunodeficiency virus 1) (UniProt Q72547).
Data set [8] relates to Human immunodeficiency virus type 1 reverse transcriptase (Human immunodeficiency virus 1), Q72547 [K103N].
Data set [9] deals with Human immunodeficiency virus type 1 reverse transcriptase (Human immunodeficiency virus 1), Q72547 [L100I].

Regarding `Cc1c(Cc2c(F)cccc2Cl)nc(SC2CCCC2)[nH]c1=O`, the EC50 was 180 nM in [1], more than 71000 nM in data set [2], more than 71000 nM in data set [4] and more than 71000 nM in data set [5]. The CC50 in [3] is more than 71000 nM. In addition, the selectivity ratio in data set [6] is more than 394.

For `Cc1c([C@H](C)c2c(F)cccc2Cl)nc(SC(C)C)[nH]c1=O`, the EC50 in data set [1] stood at 0.03 nM; in data set [2], 150 nM; in data set [4], 10 nM; in [5], 350 nM. Besides, the CC50 in [3] is more than 23500 nM.

Consider `Cc1c([C@@H](C)c2c(F)cccc2Cl)nc(SC(C)C)[nH]c1=O`, for which the EC50 in data set [1] is 220 nM; in data set [2], more than 36900 nM; in data set [4], more than 36900 nM; in data set [5], more than 36900 nM. The CC50 in data set [3] was more than 36900 nM.

`Cc1c([C@@H](C)c2c(F)cccc2F)nc(SC2CCCC2)[nH]c1=O` yielded a pID50 in data set [7] of 6.

Take `Cc1c([C@H](C)c2c(F)cccc2F)nc(SC2CCCC2)[nH]c1=O`: in data set [7], the pID50 came to 8.1.

Turning to `Cc1c(C(C)c2c(F)cccc2Cl)nc(SC(C)C)[nH]c1=O` (racemic), the EC50 in data set [1] was determined as 0.04 nM; in [2], 250 nM; in data set [4], 140 nM; in data set [5], 3400 nM. Also, the CC50 in data set [3] was more than 15000 nM.

Regarding `CCC(C)Sc1nc(C(C)c2c(F)cccc2Cl)c(C)c(=O)[nH]1` (racemic), the EC50 was 0.3 nM in data set [1], 390 nM in data set [2], 320 nM in data set [4] and more than 1500 nM in [5]. Also, the CC50 in [3] is more than 1500 nM.

For the molecule `CCc1c(C(C)c2c(F)cccc2Cl)nc(SC(C)C)[nH]c1=O` (racemic), the ID50 in [7] came to 48 nM; in data set [8] it was 2600 nM; in [9], 1100 nM. The EC50 in data set [1] was 960 nM; in [2], more than 3000 nM; in [4] it was more than 3000 nM; in [5], more than 3000 nM. Moreover, the CC50 in [3] is more than 3000 nM. In addition, the selectivity ratio in data set [6] was more than 3.

Regarding `CCCSc1nc(C(C)c2c(F)cccc2Cl)c(CC)c(=O)[nH]1` (racemic), the figures for the ID50 in data set [7], in [8] and in [9] were 10 nM, 2600 nM and 230 nM, respectively. The EC50 in [1] was 28 nM; in data set [2] it was more than 3000 nM; in [4], more than 3000 nM; in [5], more than 3000 nM. Further, in [3], the CC50 was more than 3000 nM. The selectivity ratio in data set [6] is more than 107.

In the case of `CCc1c(C(C)c2c(F)cccc2Cl)nc(SC(C)CC)[nH]c1=O` (racemic), the results for the ID50 in data set [7], in data set [8] and in [9] were 8 nM, 2400 nM and 400 nM, respectively. In addition, the EC50 in data set [1] was 270 nM; in data set [2] it was more than 3000 nM; in data set [4], more than 3000 nM; in data set [5], more than 3000 nM. Moreover, the CC50 in data set [3] was more than 3000 nM. Moreover, the selectivity ratio in [6] was more than 11.

Take `CCCCSc1nc(C(C)c2c(F)cccc2Cl)c(CC)c(=O)[nH]1` (racemic): the ID50 came to 22 nM in [7], 2300 nM in [8] and 330 nM in [9]. The EC50 in [1] is 64 nM; in [2], more than 3000 nM; in [4], more than 3000 nM; in data set [5], more than 3000 nM. The CC50 in data set [3] is more than 3000 nM. Also, the selectivity ratio in data set [6] is more than 47.

Take `CCc1c(C(C)c2c(F)cccc2Cl)nc(SC2CCCC2)[nH]c1=O` (racemic): the ID50 in [7] turned out to be 24 nM; in data set [8], 1800 nM; in data set [9], 530 nM. Besides, the EC50 in data set [1], in data set [2], in data set [4] and in data set [5] was more than 3000 nM each time. The CC50 in data set [3] was more than 3000 nM.

Take `CCC(c1nc(SC(C)C)[nH]c(=O)c1C)c1c(F)cccc1Cl` (racemic): the ID50 was 6 nM in data set [7], 420 nM in data set [8] and 120 nM in data set [9]. In addition, the EC50 was 84 nM in data set [1], more than 3000 nM in [2], more than 3000 nM in [4] and more than 3000 nM in data set [5]. In [3], the CC50 was more than 3000 nM. For the same molecule, the selectivity ratio in data set [6] was more than 36.

Regarding `CCC(C)Sc1nc(C(CC)c2c(F)cccc2Cl)c(C)c(=O)[nH]1` (racemic), the ID50 in [7] turned out to be 2 nM; in data set [8] it was 450 nM; in data set [9], 120 nM. Also, the EC50 in [1] is 54 nM; in data set [2], more than 3000 nM; in [4], more than 3000 nM; in data set [5], more than 3000 nM. Moreover, in [3], the CC50 was more than 3000 nM. Moreover, the selectivity ratio in data set [6] is more than 56.

Regarding `CCCCSc1nc(C(CC)c2c(F)cccc2Cl)c(C)c(=O)[nH]1` (racemic), the ID50 in [7] worked out at 3 nM; in [8], 1000 nM; in data set [9] it was 260 nM. The EC50 is 110 nM in data set [1], more than 3000 nM in data set [2], more than 3000 nM in [4] and more than 3000 nM in [5]. Further, in data set [3], the CC50 is more than 3000 nM. Further, the selectivity ratio in [6] is more than 27.

For the molecule `CCC(c1nc(SC2CCCC2)[nH]c(=O)c1C)c1c(F)cccc1Cl` (racemic), the ID50 in [7] stood at 4 nM; in [8] it was 340 nM; in [9] it was 68 nM. Moreover, the EC50 in data set [1] is 580 nM; in data set [2], more than 3000 nM; in data set [4] it was more than 3000 nM; in data set [5] it was more than 3000 nM. Moreover, the CC50 in data set [3] was more than 3000 nM. In data set [6], the selectivity ratio was more than 5.

`CCCSc1nc(C(C)c2c(F)cccc2F)c(C)c(=O)[nH]1` (racemic): the ID50 in data set [7] was determined as 1 nM; in [8] it was 380 nM; in data set [9], 230 nM. Further, the EC50 in data set [1] was 28 nM; in [2], more than 3000 nM; in data set [4], more than 3000 nM; in data set [5], more than 3000 nM. Besides, the CC50 in [3] was more than 3000 nM. In addition, the selectivity ratio in data set [6] was more than 107.

For `CCc1c(C(C)c2c(F)cccc2F)nc(SC(C)C)[nH]c1=O` (racemic), the ID50 in [7] is 12 nM; in data set [8], 830 nM; in [9], 27200 nM. The EC50 in data set [1] is 89 nM; in data set [2] it was more than 3000 nM; in data set [4], more than 3000 nM; in data set [5] it was more than 3000 nM. For the same molecule, in [3], the CC50 is more than 3000 nM. Besides, the selectivity ratio in data set [6] is more than 34.

Turning to `CCCSc1nc(C(C)c2c(F)cccc2F)c(CC)c(=O)[nH]1` (racemic), the ID50 in [7] was found to be 3 nM; in [8] it was 430 nM; in data set [9] it was 270 nM. Moreover, the 50% effective concentration (EC50) was 240 nM in data set [1], more than 3000 nM in data set [2], more than 3000 nM in data set [4] and more than 3000 nM in [5]. The CC50 in data set [3] is more than 3000 nM. For the same molecule, in [6], the selectivity ratio was more than 12.

For `CCc1c(C(C)c2c(F)cccc2F)nc(SC(C)CC)[nH]c1=O` (racemic), the ID50 in [7] was 11 nM; in [8] it was 450 nM; in [9], 110 nM. Further, the EC50 in data set [1] was 140 nM; in [2], more than 3000 nM; in data set [4] it was more than 3000 nM; in [5], more than 3000 nM. In addition, the CC50 in data set [3] was more than 3000 nM. For the same molecule, in data set [6], the selectivity ratio was more than 21.

As for `CCCCSc1nc(C(CC)c2c(F)cccc2F)c(C)c(=O)[nH]1` (racemic), the values for the ID50 in [7], in data set [8] and in data set [9] were 3 nM, 280 nM and 230 nM, respectively. For the same molecule, the EC50 was 23 nM in data set [1], more than 3000 nM in data set [2], more than 3000 nM in data set [4] and more than 3000 nM in [5]. Further, the CC50 in [3] was more than 3000 nM. Moreover, the selectivity ratio in data set [6] was more than 130.

Consider `CCCCSc1nc(O)c(C)c(C(C)c2c(F)cccc2F)n1` (racemic), for which the ID50 in data set [7] stood at 3 nM; in [8], 450 nM; in data set [9], 230 nM. The EC50 was 50 nM in data set [1], more than 3000 nM in data set [2], more than 3000 nM in data set [4] and more than 3000 nM in [5]. Moreover, in data set [3], the CC50 was more than 3000 nM. In addition, the selectivity ratio in data set [6] was more than 60.

`Cc1c(C(C)c2c(F)cccc2F)nc(SC(C)C)[nH]c1=O` (racemic): the CC50 in data set [3] was more than 3000 nM. Further, the selectivity ratio in data set [6] was more than 3000.

Take `O=C1Nc2ccc(Cl)cc2[C@@](C#CC2CC2)(C(F)(F)F)O1` [EFAVIRENZ]: the EC50 in data set [2] turned out to be 13 nM; in data set [5], 1970 nM. In addition, in data set [3], the CC50 was more than 3000 nM.

Take `Cc1ccnc2c1NC(=O)c1cccnc1N2C1CC1` [NEVIRAPINE]: the EC50 in data set [2] and in data set [5] was more than 7000 nM each time. In [3], the CC50 was more than 7000 nM.
